Source: ChEMBL document CHEMBL1765045, “Fine-tuning the selectivity of aldosterone synthase inhibitors: structure-activity and structure-selectivity insights from studies of heteroaryl substituted 1,2,5,6-tetrahydropyrrolo[3,2,1-ij]quinolin-4-one derivatives” (J Med Chem, 2011)

Key:
[1] = target: T1, Cytochrome P450 11B2, mitochondrial (Homo sapiens, UniProt P19099); experiment: Inhibition of human CYP11B2 expressed in hamster V79 MZh cells assessed as conversion of [4-14C]-11-deoxycorticosterone substrate at 500 nM by HPTLC assay; format: cell-based; conditions: V79MZh
T1 sequence (P19099 whole entry): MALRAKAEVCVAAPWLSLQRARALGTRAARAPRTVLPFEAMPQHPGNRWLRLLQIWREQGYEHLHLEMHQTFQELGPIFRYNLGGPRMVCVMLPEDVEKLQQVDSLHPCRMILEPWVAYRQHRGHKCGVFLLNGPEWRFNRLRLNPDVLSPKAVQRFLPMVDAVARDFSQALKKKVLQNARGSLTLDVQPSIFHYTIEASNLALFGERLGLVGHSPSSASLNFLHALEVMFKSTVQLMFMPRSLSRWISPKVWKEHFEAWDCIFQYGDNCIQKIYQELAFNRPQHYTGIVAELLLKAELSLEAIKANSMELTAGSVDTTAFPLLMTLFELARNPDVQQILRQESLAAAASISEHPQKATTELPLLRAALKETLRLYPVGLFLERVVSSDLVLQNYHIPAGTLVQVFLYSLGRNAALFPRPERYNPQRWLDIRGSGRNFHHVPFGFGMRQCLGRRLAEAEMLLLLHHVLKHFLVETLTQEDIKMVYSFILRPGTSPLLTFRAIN
Procedure, shortened: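 V79 MZh cells expressing human CYP11B2 given [4-14C]-11-deoxycorticosterone, 100 nM, with inhibitor at a single 500 nM concentration. Ethyl acetate extraction, then HPTLC/phosphoimager readout of conversion. Percent inhibition is the mean of at least three experiments.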

Homo sapiens = species: Homo sapiens; experiment: Selectivity ratio of IC50 for human CYP11B1 to IC50 for human CYP11B2
Procedure, shortened: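 Ratio of IC50 values from V79 MZh cell assays for human CYP11B1 and CYP11B2, IC50 CYP11B1/IC50 CYP11B2. Both assays used [4-14C]-11-deoxycorticosterone, 100 nM, inhibitor at ≥3 concentrations and HPTLC/phosphoimager readout of conversion.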

CYP3A4 [2] = target: T2, CYP3A4 (Homo sapiens, UniProt P08684); experiment: Inhibition of human CYP3A4 expressed in baculovirus-infected insect microsomes at 10 uM; format: ADME, Microsome
Procedure, shortened: (§1)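 Recombinant human CYP1A2, 2B6, 2C9, 2C19, 2D6 or 3A4 in baculovirus-infected insect microsomes (Supersomes), run per manufacturer's protocol. Inhibitor at 1 and 10 μM; percent inhibition is the mean of two experiments.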

CYP3A4 [3] = target: T2, CYP3A4; experiment: Inhibition of human CYP3A4 expressed in baculovirus-infected insect microsomes at 1 uM; format: ADME, Microsome; procedure, shortened: as §1
CYP2D6 = CYP2D6 (Homo sapiens, UniProt P10635); experiment: Inhibition of human CYP2D6 expressed in baculovirus-infected insect microsomes at 1 uM; format: ADME, Microsome; procedure, shortened: as §1
CYP2C19 = CYP2C19 (Homo sapiens, UniProt P33261); experiment: Inhibition of human CYP2C19 expressed in baculovirus-infected insect microsomes at 10 uM; format: ADME, Microsome; procedure, shortened: as §1
CYP1A2 [4] = target: T3, CYP1A2 (Homo sapiens, UniProt P05177); experiment: Inhibition of human CYP1A2 expressed in baculovirus-infected insect microsomes at 10 uM; format: ADME, Microsome; procedure, shortened: as §1
T3 sequence (P05177 whole entry): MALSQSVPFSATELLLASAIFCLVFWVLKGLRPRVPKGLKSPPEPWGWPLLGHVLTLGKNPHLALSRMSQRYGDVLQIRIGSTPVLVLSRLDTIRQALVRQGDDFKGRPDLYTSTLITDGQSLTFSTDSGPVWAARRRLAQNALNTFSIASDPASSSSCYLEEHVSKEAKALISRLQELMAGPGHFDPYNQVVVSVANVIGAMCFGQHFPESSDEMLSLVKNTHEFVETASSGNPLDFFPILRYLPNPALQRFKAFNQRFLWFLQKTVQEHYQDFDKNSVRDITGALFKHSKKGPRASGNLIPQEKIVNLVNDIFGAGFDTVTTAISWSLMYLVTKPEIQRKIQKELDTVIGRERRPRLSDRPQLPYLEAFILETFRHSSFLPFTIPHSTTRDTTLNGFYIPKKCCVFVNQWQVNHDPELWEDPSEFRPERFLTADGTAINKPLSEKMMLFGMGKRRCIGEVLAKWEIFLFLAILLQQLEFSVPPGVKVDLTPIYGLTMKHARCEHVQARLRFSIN

CYP17 = target: T4, CYP17 (Homo sapiens, UniProt P05093); experiment: Inhibition of human CYP17 expressed in Escherichia coli using progesterone substrate at 2 uM; conditions: recombinant human CYP17 expressed in Escherichia coli, probe progesterone
T4 sequence (P05093 whole entry): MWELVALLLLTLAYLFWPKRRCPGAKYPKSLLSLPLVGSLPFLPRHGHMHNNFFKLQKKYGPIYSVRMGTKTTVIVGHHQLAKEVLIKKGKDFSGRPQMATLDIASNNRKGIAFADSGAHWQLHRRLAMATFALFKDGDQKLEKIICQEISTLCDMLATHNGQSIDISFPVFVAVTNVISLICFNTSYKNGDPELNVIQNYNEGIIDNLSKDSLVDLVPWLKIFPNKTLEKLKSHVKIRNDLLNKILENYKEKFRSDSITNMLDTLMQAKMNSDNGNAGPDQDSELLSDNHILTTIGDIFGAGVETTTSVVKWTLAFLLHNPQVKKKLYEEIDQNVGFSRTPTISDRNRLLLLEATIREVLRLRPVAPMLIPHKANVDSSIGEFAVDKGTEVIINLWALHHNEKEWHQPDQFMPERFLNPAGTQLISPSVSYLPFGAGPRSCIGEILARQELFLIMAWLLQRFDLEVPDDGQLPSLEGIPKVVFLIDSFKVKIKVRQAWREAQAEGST
Procedure, shortened: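 50000g sediment of E. coli homogenate recombinantly expressing human CYP17. Progesterone substrate at 25 μM, inhibitor tested at 2 μM.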

aromatase (CYP19) = target: T5, aromatase (CYP19) (Homo sapiens, UniProt P11511); experiment: Inhibition of aromatase at 0.5 uM
T5 sequence (P11511 whole entry): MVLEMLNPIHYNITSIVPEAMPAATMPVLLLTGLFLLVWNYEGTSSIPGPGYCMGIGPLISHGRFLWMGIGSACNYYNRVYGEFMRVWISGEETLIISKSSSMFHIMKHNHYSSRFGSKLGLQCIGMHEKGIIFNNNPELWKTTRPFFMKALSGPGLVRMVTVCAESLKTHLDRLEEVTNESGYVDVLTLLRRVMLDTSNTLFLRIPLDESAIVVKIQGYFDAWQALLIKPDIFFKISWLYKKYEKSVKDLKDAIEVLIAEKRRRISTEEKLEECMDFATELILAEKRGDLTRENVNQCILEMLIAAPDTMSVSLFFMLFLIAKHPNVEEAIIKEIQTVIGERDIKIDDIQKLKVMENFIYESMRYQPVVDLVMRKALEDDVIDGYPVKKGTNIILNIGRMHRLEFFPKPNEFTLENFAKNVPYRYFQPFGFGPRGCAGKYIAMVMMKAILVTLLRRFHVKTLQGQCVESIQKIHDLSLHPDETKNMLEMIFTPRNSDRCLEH
Procedure, shortened: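 Human placental microsomes as CYP19 source, [1β-3H]androstenedione substrate at 500 nM, inhibitor at 500 nM. Modified Thompson–Siiteri method, with fadrozole as reference.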

CYP1A2 [5] = target: T3, CYP1A2; experiment: Inhibition of CYP1A2 at 1 uM; format: ADME; procedure, shortened: as §1

Chain of CYP2D6 (P10635 whole entry): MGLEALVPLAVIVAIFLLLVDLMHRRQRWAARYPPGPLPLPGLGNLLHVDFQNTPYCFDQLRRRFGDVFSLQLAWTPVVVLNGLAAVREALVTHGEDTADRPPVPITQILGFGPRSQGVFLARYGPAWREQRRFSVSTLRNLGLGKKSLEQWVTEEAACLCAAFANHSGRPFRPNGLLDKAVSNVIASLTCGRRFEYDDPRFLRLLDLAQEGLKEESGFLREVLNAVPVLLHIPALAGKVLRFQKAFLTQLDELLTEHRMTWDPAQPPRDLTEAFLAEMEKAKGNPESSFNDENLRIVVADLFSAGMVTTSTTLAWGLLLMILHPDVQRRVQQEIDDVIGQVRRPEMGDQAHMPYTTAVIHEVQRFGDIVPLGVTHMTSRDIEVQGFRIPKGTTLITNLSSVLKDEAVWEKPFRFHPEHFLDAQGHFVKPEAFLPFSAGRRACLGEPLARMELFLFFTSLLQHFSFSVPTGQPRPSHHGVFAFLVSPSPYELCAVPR
T2 sequence (P08684 whole entry): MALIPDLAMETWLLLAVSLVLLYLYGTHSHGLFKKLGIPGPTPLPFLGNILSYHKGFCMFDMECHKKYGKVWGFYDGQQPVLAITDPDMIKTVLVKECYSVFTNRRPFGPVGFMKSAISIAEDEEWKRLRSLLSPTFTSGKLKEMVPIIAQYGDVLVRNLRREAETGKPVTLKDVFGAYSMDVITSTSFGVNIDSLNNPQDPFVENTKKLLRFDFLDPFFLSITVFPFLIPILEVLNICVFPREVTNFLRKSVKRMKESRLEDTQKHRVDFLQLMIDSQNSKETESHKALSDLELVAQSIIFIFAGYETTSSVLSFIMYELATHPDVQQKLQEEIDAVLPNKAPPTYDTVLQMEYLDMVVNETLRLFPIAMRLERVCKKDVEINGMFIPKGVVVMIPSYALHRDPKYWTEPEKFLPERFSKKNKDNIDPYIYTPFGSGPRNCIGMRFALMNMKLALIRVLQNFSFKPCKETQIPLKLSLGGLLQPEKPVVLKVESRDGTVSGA
Chain of CYP2C19 (P33261 whole entry): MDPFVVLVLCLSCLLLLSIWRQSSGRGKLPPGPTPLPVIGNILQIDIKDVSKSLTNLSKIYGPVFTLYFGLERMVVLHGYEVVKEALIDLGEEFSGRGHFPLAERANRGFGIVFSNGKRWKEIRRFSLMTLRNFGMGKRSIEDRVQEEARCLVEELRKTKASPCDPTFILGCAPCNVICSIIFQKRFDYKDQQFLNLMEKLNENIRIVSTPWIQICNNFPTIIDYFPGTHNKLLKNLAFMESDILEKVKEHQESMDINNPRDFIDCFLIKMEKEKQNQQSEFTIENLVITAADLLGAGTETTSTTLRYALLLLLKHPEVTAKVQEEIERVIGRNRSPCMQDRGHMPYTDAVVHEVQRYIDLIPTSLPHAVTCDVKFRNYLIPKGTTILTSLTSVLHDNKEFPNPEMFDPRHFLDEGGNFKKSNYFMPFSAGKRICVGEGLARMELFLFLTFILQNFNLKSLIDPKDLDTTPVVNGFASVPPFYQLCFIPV

O=C1CCc2cc(-c3cccnc3)cc3c2N1CC3
inhibition at 0.5 µM [1]: 90% | Ratio IC50 (Homo sapiens): 650 | inhibition at 10 µM (CYP3A4 [2]): < 5% | inhibition at 1 µM (CYP3A4 [3]): < 5% | inhibition at 1 µM (CYP2D6): < 5% | inhibition at 10 µM (CYP2C19): < 5% | inhibition at 10 µM (CYP1A2 [4]): 43% | inhibition at 2 µM (CYP17): 6%

O=C1CCc2cc(-c3cncc(-c4cccc(F)c4)c3)cc3c2N1CC3
inhibition at 0.5 µM [1]: 97% | inhibition at 10 µM (CYP3A4 [2]): 43% | inhibition at 1 µM (CYP3A4 [3]): 37% | inhibition at 1 µM (CYP2D6): < 5% | inhibition at 10 µM (CYP2C19): 21% | inhibition at 10 µM (CYP1A2 [4]): 38% | inhibition at 2 µM (CYP17): 7%

COc1cncc(-c2cc3c4c(c2)CCN4C(=O)CC3)c1
inhibition at 0.5 µM [1]: 98% | inhibition at 10 µM (CYP3A4 [2]): 19% | inhibition at 1 µM (CYP3A4 [3]): 14% | inhibition at 1 µM (CYP2D6): 9% | inhibition at 10 µM (CYP2C19): 30% | inhibition at 10 µM (CYP1A2 [4]): 72% | inhibition at 2 µM (CYP17): < 5%

O=C1CCc2cc(-c3cccnc3)cc3c2N1CCC3
inhibition at 0.5 µM [1]: 95% | inhibition at 0.5 µM (aromatase (CYP19)): 69% | inhibition at 1 µM (CYP1A2 [5]): 41% | inhibition at 10 µM (CYP3A4 [2]): 21% | inhibition at 1 µM (CYP3A4 [3]): 6% | inhibition at 10 µM (CYP2C19): 44% | inhibition at 10 µM (CYP1A2 [4]): 83% | inhibition at 2 µM (CYP17): 6%
